# Assay results reported in ChEMBL document CHEMBL1255234, “daptomycin activity against Staphylococcus aureus following vancomycin exposure in an in vitro pharmacodynamic model with simulated endocardial vegetations” (Antimicrob Agents Chemother, 2008).
# Experiments:
# Staphylococcus aureus [1] = assay: Half life in methicillin-resistant Staphylococcus aureus 36132 at 6 mg/kg administered daily for 4 days pretreated with 1 g vancomycin administered every 12 hrs for 4 days in in vitro pharmacokinetic-pharmacodynamic model with simulated endocardial vegetations; assay type: ADME, organism-based; set-up: dose 6 mg/kg; conditions: in vivo, 96 h
# Outline: (§1)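 Duplicate samples taken from the model injection port over 0–192 h and stored at −70°C. Daptomycin assayed by Micrococcus luteus ATCC 9341 disk microbioassay (standards 2.5–150 mg/liter; detection limit 2.5 mg/liter). Vancomycin assayed by fluorescence polarization immunoassay (detection limit 2 mg/liter). Cmax and half-life derived by the trapezoidal method.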
# Staphylococcus aureus [2] = assay: Antimicrobial activity against methicillin-susceptible Staphylococcus aureus 616 at 6 mg/kg administered daily for 4 days in in vitro pharmacokinetic-pharmacodynamic model with simulated endocardial vegetations; assay type: functional
# Outline: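 SEVs (clot of cryoprecipitate, platelets and organism) were suspended in a 250-ml, 37°C model with bolus dosing and pump clearance simulating half-lives. Daptomycin was given every 24 h (Cmax 98.6, Cmin 6.2 mg/liter) after 4 days of vancomycin 1 g q12h or no treatment. SEVs were sampled to 192 h, homogenized and plated (35°C, 24 h) for CFU/g; T99.9 was derived. Runs were done in duplicate.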
# Staphylococcus aureus [3] = assay: Half life in methicillin-resistant Staphylococcus aureus WB2 at 1 g administered every 12 hrs for 4 days in in vitro pharmacokinetic-pharmacodynamic model with simulated endocardial vegetations; assay type: ADME, organism-based; conditions: in vivo; outline: as §1
# Staphylococcus aureus [4] = assay: AUC(0-24 hrs)/MIC(broth) in methicillin-susceptible Staphylococcus aureus 616 at 1 g administered every 12 hrs for 4 days in in vitro pharmacokinetic-pharmacodynamic model with simulated endocardial vegetations; assay type: functional
# Outline: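 S. aureus simulated endocardial vegetations (fibrin/platelet clots, ~10^9 CFU/g) suspended in a 250-ml one-compartment model at 37°C, medium pumped to mimic half-life; vancomycin bolus every 12 h (target Cmax 30, Cmin 10 mg/liter) for 4 days. Duplicate runs. Drug levels by fluorescence polarization immunoassay; AUC0-24 by trapezoidal method, divided by broth microdilution MIC (CLSI).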
# Staphylococcus aureus [5] = assay: Half life in methicillin-resistant Staphylococcus aureus WB2 at 6 mg/kg administered daily for 4 days pretreated with 1 g vancomycin administered every 12 hrs for 4 days in in vitro pharmacokinetic-pharmacodynamic model with simulated endocardial vegetations; assay type: ADME, organism-based; set-up: dose 6 mg/kg; conditions: in vivo, 96 h; outline: as §1
# Staphylococcus aureus [6] = assay: Cmax in methicillin-susceptible Staphylococcus aureus 616 at 10 mg/kg administered daily for 4 days pretreated with 1 g vancomycin administered every 12 hrs for 4 days in in vitro pharmacokinetic-pharmacodynamic model with simulated endocardial vegetations; assay type: ADME, organism-based; set-up: dose 10 mg/kg; conditions: in vivo, 96 h; outline: as §1
# Staphylococcus aureus [7] = assay: Half life in methicillin-susceptible Staphylococcus aureus 616 at 6 mg/kg administered daily for 4 days pretreated with 1 g vancomycin administered every 12 hrs for 4 days in in vitro pharmacokinetic-pharmacodynamic model with simulated endocardial vegetations; assay type: ADME, organism-based; set-up: dose 6 mg/kg; conditions: in vivo, 96 h; outline: as §1
# Staphylococcus aureus [8] = assay: Half life in methicillin-resistant Staphylococcus aureus WB1 at 6 mg/kg administered daily for 4 days pretreated with 1 g vancomycin administered every 12 hrs for 4 days in in vitro pharmacokinetic-pharmacodynamic model with simulated endocardial vegetations; assay type: ADME, organism-based; set-up: dose 6 mg/kg; conditions: in vivo, 96 h; outline: as §1
# Staphylococcus aureus [9] = assay: Cmax in methicillin-resistant Staphylococcus aureus 675 at 6 mg/kg administered daily for 4 days pretreated with 1 g vancomycin administered every 12 hrs for 4 days in in vitro pharmacokinetic-pharmacodynamic model with simulated endocardial vegetations; assay type: ADME, organism-based; set-up: dose 6 mg/kg; conditions: in vivo, 96 h; outline: as §1
# Staphylococcus aureus [10] = assay: Antimicrobial activity against methicillin-susceptible Staphylococcus aureus 616 at 6 mg/kg administered daily for 8 days in in vitro pharmacokinetic-pharmacodynamic model with simulated endocardial vegetations; assay type: functional
# Outline: (§2)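 S. aureus SEVs (≈10^9 CFU/g inoculum in human cryoprecipitate plus platelets) suspended in a 250-ml one-compartment model at 37°C. Fresh medium pumped to simulate drug half-lives; drug given as boluses over 8 days; duplicate models. Two SEVs removed per model at each time point (0–192 h), homogenized, plated on TSA 35°C 24 h. Log10 CFU/g reduction read from time-kill curves; detection limit 2.0 log10 CFU/g.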
# Staphylococcus aureus [11] = assay: Antimicrobial activity against methicillin-susceptible Staphylococcus aureus 616; assay type: functional
# Outline: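 MIC by broth microdilution in SMHB or by Etest, following CLSI guidelines. MBC defined as 99.9% killing of the starting inoculum, from 5 μl of the MIC well and all other growth-inhibited wells plated onto agar.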
# Staphylococcus aureus [12] = assay: Antimicrobial activity against methicillin-resistant Staphylococcus aureus WB1
# Staphylococcus aureus [13] = assay: Cmax in methicillin-susceptible Staphylococcus aureus 616 at 6 mg/kg administered daily for 4 days pretreated with 1 g vancomycin administered every 12 hrs for 4 days in in vitro pharmacokinetic-pharmacodynamic model with simulated endocardial vegetations; assay type: ADME, organism-based; set-up: dose 6 mg/kg; conditions: in vivo, 96 h; outline: as §1
# Staphylococcus aureus [14] = assay: Half life in methicillin-susceptible Staphylococcus aureus 616 at 10 mg/kg administered daily for 4 days pretreated with 1 g vancomycin administered every 12 hrs for 4 days in in vitro pharmacokinetic-pharmacodynamic model with simulated endocardial vegetations; assay type: ADME, organism-based; set-up: dose 10 mg/kg; conditions: in vivo, 96 h; outline: as §1
# Staphylococcus aureus [15] = assay: microbe, parasite or virus in culture; conditions: 36132
# Staphylococcus aureus [16] = assay: Antimicrobial activity against methicillin-susceptible Staphylococcus aureus 616 at 6 mg/kg administered daily for 8 days pretreated with 1 g vancomycin administered every 12 hrs for 4 days in in vitro pharmacokinetic-pharmacodynamic model with simulated endocardial vegetations; assay type: functional; outline: as §2
# Staphylococcus aureus [17] = assay: Antimicrobial activity against methicillin-susceptible Staphylococcus aureus 616 at 6 mg/kg administered daily for 4 days pretreated with 1 g vancomycin administered every 12 hrs for 4 days in in vitro pharmacokinetic-pharmacodynamic model with simulated endocardial vegetations; assay type: functional; outline: as §2
# Staphylococcus aureus [18] = assay: Cmax in methicillin-resistant Staphylococcus aureus 36132 at 6 mg/kg administered daily for 4 days pretreated with 1 g vancomycin administered every 12 hrs for 4 days in in vitro pharmacokinetic-pharmacodynamic model with simulated endocardial vegetations; assay type: ADME, organism-based; set-up: dose 6 mg/kg; conditions: in vivo, 96 h; outline: as §1
# Staphylococcus aureus [19] = assay: Cmax in methicillin-resistant Staphylococcus aureus WB2 at 6 mg/kg administered daily for 4 days pretreated with 1 g vancomycin administered every 12 hrs for 4 days in in vitro pharmacokinetic-pharmacodynamic model with simulated endocardial vegetations; assay type: ADME, organism-based; set-up: dose 6 mg/kg; conditions: in vivo, 96 h; outline: as §1
# Staphylococcus aureus [20] = assay: Antimicrobial activity against methicillin-susceptible Staphylococcus aureus at 6 mg/kg administered daily for 4 days after 4 days of growth without antibiotic in in vitro pharmacokinetic-pharmacodynamic model with simulated endocardial vegetations
# Staphylococcus aureus [21] = assay: Cmax in methicillin-resistant Staphylococcus aureus WB1 at 6 mg/kg administered daily for 4 days pretreated with 1 g vancomycin administered every 12 hrs for 4 days in in vitro pharmacokinetic-pharmacodynamic model with simulated endocardial vegetations; assay type: ADME, organism-based; set-up: dose 6 mg/kg; conditions: in vivo, 96 h; outline: as §1
# Staphylococcus aureus [22] = assay: Antimicrobial activity against methicillin-resistant Staphylococcus aureus WB2
# Staphylococcus aureus [23] = assay: microbe, parasite or virus in culture; conditions: 675
# Staphylococcus aureus [24] = assay: Half life in methicillin-resistant Staphylococcus aureus 675 at 6 mg/kg administered daily for 4 days pretreated with 1 g vancomycin administered every 12 hrs for 4 days in in vitro pharmacokinetic-pharmacodynamic model with simulated endocardial vegetations; assay type: ADME, organism-based; set-up: dose 6 mg/kg; conditions: in vivo, 96 h; outline: as §1
# Staphylococcus aureus [25] = assay: Half life in methicillin-resistant Staphylococcus aureus 675 at 1 g administered every 12 hrs for 4 days in in vitro pharmacokinetic-pharmacodynamic model with simulated endocardial vegetations; assay type: ADME, organism-based; conditions: in vivo; outline: as §1
# Staphylococcus aureus [26] = assay: Cmax in methicillin-resistant Staphylococcus aureus WB1 at 1 g administered every 12 hrs for 4 days in in vitro pharmacokinetic-pharmacodynamic model with simulated endocardial vegetations; assay type: ADME, organism-based; set-up: dose 1 g; conditions: in vivo; outline: as §1
# Staphylococcus aureus [27] = assay: Cmax in methicillin-resistant Staphylococcus aureus 675 at 1 g administered every 12 hrs for 4 days in in vitro pharmacokinetic-pharmacodynamic model with simulated endocardial vegetations; assay type: ADME, organism-based; set-up: dose 1 g; conditions: in vivo; outline: as §1
# Staphylococcus aureus [28] = assay: Cmax in methicillin-resistant Staphylococcus aureus 36132 at 1 g administered every 12 hrs for 4 days in in vitro pharmacokinetic-pharmacodynamic model with simulated endocardial vegetations; assay type: ADME, organism-based; set-up: dose 1 g; conditions: in vivo; outline: as §1
# Staphylococcus aureus [29] = assay: Half life in methicillin-resistant Staphylococcus aureus WB1 at 1 g administered every 12 hrs for 4 days in in vitro pharmacokinetic-pharmacodynamic model with simulated endocardial vegetations; assay type: ADME, organism-based; conditions: in vivo; outline: as §1
# Staphylococcus aureus [30] = assay: Half life in methicillin-susceptible Staphylococcus aureus 616 at 1 g administered every 12 hrs for 4 days in in vitro pharmacokinetic-pharmacodynamic model with simulated endocardial vegetations; assay type: ADME, organism-based; conditions: in vivo; outline: as §1
# Staphylococcus aureus [31] = assay: Cmax in methicillin-resistant Staphylococcus aureus WB2 at 1 g administered every 12 hrs for 4 days in in vitro pharmacokinetic-pharmacodynamic model with simulated endocardial vegetations; assay type: ADME, organism-based; set-up: dose 1 g; conditions: in vivo; outline: as §1
# Staphylococcus aureus [32] = assay: Half life in methicillin-resistant Staphylococcus aureus 36132 at 1 g administered every 12 hrs for 4 days in in vitro pharmacokinetic-pharmacodynamic model with simulated endocardial vegetations; assay type: ADME, organism-based; conditions: in vivo; outline: as §1
# Staphylococcus aureus [33] = assay: Cmax in methicillin-susceptible Staphylococcus aureus 616 at 1 g administered every 12 hrs for 4 days in in vitro pharmacokinetic-pharmacodynamic model with simulated endocardial vegetations; assay type: ADME, organism-based; set-up: dose 1 g; conditions: in vivo; outline: as §1
compound,measurement,setting,value
CCCCCCCCCC(=O)N[C@@H](Cc1c[nH]c2ccccc12)C(=O)N[C@H](CC(N)=O)C(=O)N[C@@H](CC(=O)O)C(=O)N[C@@H]1C(=O)NCC(=O)N[C@@H](CCCN)C(=O)N[C@@H](CC(=O)O)C(=O)N[C@H](C)C(=O)N[C@@H](CC(=O)O)C(=O)NCC(=O)N[C@H](CO)C(=O)N[C@@H]([C@H](C)CC(=O)O)C(=O)N[C@@H](CC(=O)c2ccccc2N)C(=O)O[C@@H]1C,t1/2,Staphylococcus aureus [1],8.8 h
same,T99.9%,Staphylococcus aureus [2],10.9 h
same,t1/2,Staphylococcus aureus [3],5.3 h
same,RatioAUC/MIC,Staphylococcus aureus [4],536.4
same,t1/2,Staphylococcus aureus [5],7.6 h
same,Cmax,Staphylococcus aureus [6],160.2 µg/mL
same,t1/2,Staphylococcus aureus [7],8.4 h
same,t1/2,Staphylococcus aureus [8],7.9 h
same,Cmax,Staphylococcus aureus [9],107.2 µg/mL
same,T99.9%,Staphylococcus aureus [10],4.8 h
same,MIC,Staphylococcus aureus [11],0.125 µg/mL
same,MIC,Staphylococcus aureus [12],0.25 µg/mL
same,Cmax,Staphylococcus aureus [13],106.8 µg/mL
same,t1/2,Staphylococcus aureus [14],9.3 h
same,MIC,Staphylococcus aureus [15],0.25 µg/mL
same,T99.9%,Staphylococcus aureus [16],6.6 h
same,T99.9%,Staphylococcus aureus [17],9.46 h
same,Cmax,Staphylococcus aureus [18],109.3 µg/mL
same,Cmax,Staphylococcus aureus [19],106.1 µg/mL
same,T99.9%,Staphylococcus aureus [20],34.9 h
same,Cmax,Staphylococcus aureus [21],98.3 µg/mL
same,MIC,Staphylococcus aureus [22],0.25 µg/mL
same,MIC,Staphylococcus aureus [23],0.25 µg/mL
same,t1/2,Staphylococcus aureus [24],8 h
CN[C@H](CC(C)C)C(=O)N[C@H]1C(=O)N[C@@H](CC(N)=O)C(=O)N[C@H]2C(=O)N[C@H]3C(=O)N[C@H](C(=O)N[C@H](C(=O)O)c4cc(O)cc(O)c4-c4cc3ccc4O)[C@H](O)c3ccc(c(Cl)c3)Oc3cc2cc(c3O[C@@H]2O[C@H](CO)[C@@H](O)[C@H](O)[C@H]2O[C@H]2C[C@](C)(N)[C@H](O)[C@H](C)O2)Oc2ccc(cc2Cl)[C@H]1O [VANCOMYCIN],t1/2,Staphylococcus aureus [25],7.2 h
same,t1/2,Staphylococcus aureus [3],5.3 h
same,Cmax,Staphylococcus aureus [26],32.8 µg/mL
same,Cmax,Staphylococcus aureus [27],32.9 µg/mL
same,Cmax,Staphylococcus aureus [28],31.4 µg/mL
same,t1/2,Staphylococcus aureus [29],6.6 h
same,t1/2,Staphylococcus aureus [30],7.4 h
same,Cmax,Staphylococcus aureus [31],33.4 µg/mL
same,t1/2,Staphylococcus aureus [32],6.9 h
same,Cmax,Staphylococcus aureus [33],31.7 µg/mL
